Calls of active or inactive are those of the source. The rule behind the calls is not given here.
Legend:
[1] = tested on: Phosphatidylinositol 4,5-bisphosphate 3-kinase catalytic subunit alpha isoform (Homo sapiens), P42336 [E542K]; test: Binding affinity to human partial length PIK3CA E542K mutant (R108 to N1068 residues) expressed in mammalian expression system assessed as residual binding level at 1 uM by Kinomescan method relative to control
Summary of the method: (§1)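 Kinome-wide single-concentration binding screen (KINOMEscan) at 1 μM against a panel of 468 purified kinases and mutants. Read-out is relative binding of each kinase compared with control. Selectivity across the panel was summarised as an S(10) score.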

[2] = molecular target: Dual specificity mitogen-activated protein kinase kinase 6 (Homo sapiens) (UniProt P52564); test: Binding affinity to wild-type human partial length MEK6 (K36 to D334 residues) expressed in bacterial expression system assessed as residual binding level at 1 uM by Kinomescan method relative to control
Dual specificity mitogen-activated protein kinase kinase 6 (Homo sapiens), sequence (P52564 whole entry, the tested form may be a part): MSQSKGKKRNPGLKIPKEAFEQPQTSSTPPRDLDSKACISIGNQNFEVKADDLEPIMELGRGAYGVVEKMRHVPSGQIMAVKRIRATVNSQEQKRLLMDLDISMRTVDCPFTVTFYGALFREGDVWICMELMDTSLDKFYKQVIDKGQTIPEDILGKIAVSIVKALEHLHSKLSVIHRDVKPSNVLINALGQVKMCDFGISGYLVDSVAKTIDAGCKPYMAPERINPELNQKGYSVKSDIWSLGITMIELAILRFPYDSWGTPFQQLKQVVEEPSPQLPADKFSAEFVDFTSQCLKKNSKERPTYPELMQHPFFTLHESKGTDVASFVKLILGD

[3] = molecular target: TGF-beta receptor type-2 (Homo sapiens) (UniProt P37173); test: Binding affinity to wild-type human partial length TGFBR2 (I218 to K567 residues) expressed in bacterial expression system assessed as residual binding level at 1 uM by Kinomescan method relative to control
[4] = tested on: Mast/stem cell growth factor receptor Kit (Homo sapiens), P10721 [D816V]; test: Binding affinity to human partial length KIT D816V mutant (I571 to D952 residues) expressed in bacterial expression system assessed as residual binding level at 1 uM by Kinomescan method relative to control; summary of the method: as §1
[5] = molecular target: Serine/threonine-protein kinase PAK 5 (Homo sapiens) (UniProt Q9P286); test: Binding affinity to wild-type human partial length PAK7 (Y400 to H719 residues) expressed in bacterial expression system assessed as residual binding level at 1 uM by Kinomescan method relative to control
Summary of the method: (§2)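 KINOMEscan competition binding against a panel of 468 purified kinases/mutants, compound tested at 1 μM; readout is relative binding activity versus control.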

[6] = molecular target: Serine/threonine-protein kinase BRSK1 (Homo sapiens) (UniProt Q8TDC3); test: Binding affinity to wild-type human partial length BRSK1 (M1 to E754 residues) expressed in bacterial expression system assessed as residual binding level at 1 uM by Kinomescan method relative to control
[7] = molecular target: Cyclin-dependent kinase 5 (Homo sapiens) (UniProt Q00535); test: Binding affinity to wild-type human full length CDK5 (M1 to P292 residues) expressed in bacterial expression system assessed as residual binding level at 1 uM by Kinomescan method relative to control
Summary of the method: (§3)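 KINOMEscan competition binding against 468 purified kinases/mutants, test compound at 1 µM; residual binding relative to control.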

[8] = molecular target: Serine/threonine-protein kinase MRCK alpha (Homo sapiens) (UniProt Q5VT25); test: Binding affinity to wild-type human partial length MRCKA (L57 to V418 residues) expressed in bacterial expression system assessed as residual binding level at 1 uM by Kinomescan method relative to control
Serine/threonine-protein kinase MRCK alpha (Homo sapiens), sequence (Q5VT25 whole entry, the tested form may be a part): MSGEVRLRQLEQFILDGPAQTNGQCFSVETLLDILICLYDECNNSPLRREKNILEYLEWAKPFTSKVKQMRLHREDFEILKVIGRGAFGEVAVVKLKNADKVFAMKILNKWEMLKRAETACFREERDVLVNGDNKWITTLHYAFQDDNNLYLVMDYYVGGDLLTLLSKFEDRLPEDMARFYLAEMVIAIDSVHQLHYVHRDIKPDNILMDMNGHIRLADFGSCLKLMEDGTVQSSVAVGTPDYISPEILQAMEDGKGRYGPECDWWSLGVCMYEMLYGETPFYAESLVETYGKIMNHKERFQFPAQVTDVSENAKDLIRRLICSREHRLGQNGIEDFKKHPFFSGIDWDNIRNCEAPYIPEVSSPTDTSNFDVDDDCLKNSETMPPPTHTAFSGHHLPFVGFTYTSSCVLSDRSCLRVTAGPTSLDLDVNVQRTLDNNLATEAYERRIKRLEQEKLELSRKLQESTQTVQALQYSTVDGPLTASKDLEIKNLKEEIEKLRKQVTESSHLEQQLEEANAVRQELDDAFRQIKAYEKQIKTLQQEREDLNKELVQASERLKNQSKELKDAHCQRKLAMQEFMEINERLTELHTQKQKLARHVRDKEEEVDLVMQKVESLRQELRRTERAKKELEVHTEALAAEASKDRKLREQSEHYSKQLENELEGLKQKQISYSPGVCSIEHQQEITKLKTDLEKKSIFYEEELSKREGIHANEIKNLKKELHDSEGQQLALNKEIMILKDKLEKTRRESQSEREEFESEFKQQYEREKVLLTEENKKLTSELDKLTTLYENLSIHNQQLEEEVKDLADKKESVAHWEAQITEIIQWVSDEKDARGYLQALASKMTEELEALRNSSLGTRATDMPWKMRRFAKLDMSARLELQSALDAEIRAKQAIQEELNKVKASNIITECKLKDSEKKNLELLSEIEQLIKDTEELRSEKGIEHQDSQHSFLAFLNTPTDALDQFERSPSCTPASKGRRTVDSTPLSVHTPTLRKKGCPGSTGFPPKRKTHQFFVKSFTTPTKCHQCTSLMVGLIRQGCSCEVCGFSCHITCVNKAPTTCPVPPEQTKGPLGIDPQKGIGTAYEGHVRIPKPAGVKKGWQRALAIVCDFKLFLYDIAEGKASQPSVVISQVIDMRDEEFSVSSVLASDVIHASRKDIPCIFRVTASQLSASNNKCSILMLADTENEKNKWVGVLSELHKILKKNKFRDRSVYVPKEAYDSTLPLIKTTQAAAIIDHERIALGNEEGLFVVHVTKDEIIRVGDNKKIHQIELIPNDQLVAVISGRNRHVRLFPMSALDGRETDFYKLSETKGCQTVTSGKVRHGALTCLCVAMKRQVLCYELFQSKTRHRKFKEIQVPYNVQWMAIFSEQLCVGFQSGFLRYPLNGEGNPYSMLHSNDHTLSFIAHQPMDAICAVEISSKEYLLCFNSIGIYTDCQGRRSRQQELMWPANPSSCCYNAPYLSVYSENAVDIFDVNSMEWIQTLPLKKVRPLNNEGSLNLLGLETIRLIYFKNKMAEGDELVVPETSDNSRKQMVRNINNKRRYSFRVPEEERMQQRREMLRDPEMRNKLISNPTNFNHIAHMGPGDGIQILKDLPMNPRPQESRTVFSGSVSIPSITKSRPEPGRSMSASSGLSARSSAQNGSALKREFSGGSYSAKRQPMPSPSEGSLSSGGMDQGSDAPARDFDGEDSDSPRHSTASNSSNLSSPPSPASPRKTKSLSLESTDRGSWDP
Summary of the method: (§4)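 Kinome-wide competition binding screen against a panel of 468 purified kinases/mutants, with the test compound at a single concentration of 1 μM. Read-out is the relative binding activity of each kinase in the presence of compound.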

[9] = molecular target: Tyrosine-protein kinase receptor UFO (Homo sapiens) (UniProt P30530); test: Binding affinity to wild-type human partial length AXL (R497 to Y821 residues) expressed in bacterial expression system assessed as residual binding level at 1 uM by Kinomescan method relative to control
Tyrosine-protein kinase receptor UFO (Homo sapiens), sequence (P30530 whole entry, the tested form may be a part): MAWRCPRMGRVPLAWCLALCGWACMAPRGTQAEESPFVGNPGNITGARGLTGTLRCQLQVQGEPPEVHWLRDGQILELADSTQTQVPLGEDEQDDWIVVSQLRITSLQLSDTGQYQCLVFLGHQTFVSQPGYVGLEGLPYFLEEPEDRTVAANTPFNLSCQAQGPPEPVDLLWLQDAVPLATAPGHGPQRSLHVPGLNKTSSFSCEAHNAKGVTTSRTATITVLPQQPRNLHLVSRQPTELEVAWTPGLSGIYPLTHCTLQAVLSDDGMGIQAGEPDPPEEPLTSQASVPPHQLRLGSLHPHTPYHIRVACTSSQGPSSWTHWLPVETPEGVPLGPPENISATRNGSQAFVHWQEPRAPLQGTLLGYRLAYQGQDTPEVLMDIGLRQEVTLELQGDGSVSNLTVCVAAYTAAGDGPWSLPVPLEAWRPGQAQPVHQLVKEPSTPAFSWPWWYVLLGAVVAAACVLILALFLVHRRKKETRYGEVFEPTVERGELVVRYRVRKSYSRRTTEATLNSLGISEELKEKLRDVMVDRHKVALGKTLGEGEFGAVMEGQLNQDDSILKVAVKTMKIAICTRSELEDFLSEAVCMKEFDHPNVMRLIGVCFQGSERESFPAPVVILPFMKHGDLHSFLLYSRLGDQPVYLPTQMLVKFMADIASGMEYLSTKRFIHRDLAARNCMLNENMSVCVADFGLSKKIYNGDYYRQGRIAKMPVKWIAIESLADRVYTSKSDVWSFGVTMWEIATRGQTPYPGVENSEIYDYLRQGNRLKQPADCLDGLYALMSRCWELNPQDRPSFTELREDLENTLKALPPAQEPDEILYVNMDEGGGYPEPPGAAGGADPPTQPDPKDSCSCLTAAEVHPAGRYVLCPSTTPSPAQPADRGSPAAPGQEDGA
Summary of the method: (§5)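 Single-concentration KINOMEscan (DiscoverX) binding screen at 1 μM against a panel of 468 purified kinases and mutants. The read-out is binding relative to control.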

[10] = molecular target: Serine/threonine-protein kinase N1 (Homo sapiens) (UniProt Q16512); test: Binding affinity to wild-type human partial length PKN1 (E598 to C948 residues) expressed in bacterial expression system assessed as residual binding level at 1 uM by Kinomescan method relative to control
[11] = molecular target: RAC-gamma serine/threonine-protein kinase (Homo sapiens) (UniProt Q9Y243); test: Binding affinity to wild-type human partial length AKT3 expressed in bacterial expression system assessed as residual binding level at 1 uM by Kinomescan method relative to control; summary of the method: as §4
[12] = molecular target: Serine/threonine-protein kinase Nek9 (Homo sapiens) (UniProt Q8TD19); test: Binding affinity to wild-type human partial length NEK9 (P32 to R328 residues) expressed in bacterial expression system assessed as residual binding level at 1 uM by Kinomescan method relative to control; summary of the method: as §2
[13] = molecular target: Mitogen-activated protein kinase 10 (Homo sapiens) (UniProt P53779); test: Binding affinity to wild-type human partial length JNK3 (V28 to Q422 residues) expressed in mammalian expression system assessed as residual binding level at 1 uM by Kinomescan method relative to control; summary of the method: as §4
[14] = molecular target: Death-associated protein kinase 2 (Homo sapiens) (UniProt Q9UIK4); test: Binding affinity to wild-type human full length DAPK2 (M1 to S370 residues) expressed in bacterial expression system assessed as residual binding level at 1 uM by Kinomescan method relative to control; summary of the method: as §3
[15] = molecular target: Cyclin-dependent kinase 11B (Homo sapiens) (UniProt P21127); test: Binding affinity to wild-type human partial length CDC2L1 (P353 to G692 residues) expressed in bacterial expression system assessed as residual binding level at 1 uM by Kinomescan method relative to control; summary of the method: as §4
[16] = molecular target: Tyrosine-protein kinase Mer (Homo sapiens) (UniProt Q12866); test: Binding affinity to wild-type human partial length MERTK (R557 to L884 residues) expressed in bacterial expression system assessed as residual binding level at 1 uM by Kinomescan method relative to control
Tyrosine-protein kinase Mer (Homo sapiens), sequence (Q12866 whole entry, the tested form may be a part): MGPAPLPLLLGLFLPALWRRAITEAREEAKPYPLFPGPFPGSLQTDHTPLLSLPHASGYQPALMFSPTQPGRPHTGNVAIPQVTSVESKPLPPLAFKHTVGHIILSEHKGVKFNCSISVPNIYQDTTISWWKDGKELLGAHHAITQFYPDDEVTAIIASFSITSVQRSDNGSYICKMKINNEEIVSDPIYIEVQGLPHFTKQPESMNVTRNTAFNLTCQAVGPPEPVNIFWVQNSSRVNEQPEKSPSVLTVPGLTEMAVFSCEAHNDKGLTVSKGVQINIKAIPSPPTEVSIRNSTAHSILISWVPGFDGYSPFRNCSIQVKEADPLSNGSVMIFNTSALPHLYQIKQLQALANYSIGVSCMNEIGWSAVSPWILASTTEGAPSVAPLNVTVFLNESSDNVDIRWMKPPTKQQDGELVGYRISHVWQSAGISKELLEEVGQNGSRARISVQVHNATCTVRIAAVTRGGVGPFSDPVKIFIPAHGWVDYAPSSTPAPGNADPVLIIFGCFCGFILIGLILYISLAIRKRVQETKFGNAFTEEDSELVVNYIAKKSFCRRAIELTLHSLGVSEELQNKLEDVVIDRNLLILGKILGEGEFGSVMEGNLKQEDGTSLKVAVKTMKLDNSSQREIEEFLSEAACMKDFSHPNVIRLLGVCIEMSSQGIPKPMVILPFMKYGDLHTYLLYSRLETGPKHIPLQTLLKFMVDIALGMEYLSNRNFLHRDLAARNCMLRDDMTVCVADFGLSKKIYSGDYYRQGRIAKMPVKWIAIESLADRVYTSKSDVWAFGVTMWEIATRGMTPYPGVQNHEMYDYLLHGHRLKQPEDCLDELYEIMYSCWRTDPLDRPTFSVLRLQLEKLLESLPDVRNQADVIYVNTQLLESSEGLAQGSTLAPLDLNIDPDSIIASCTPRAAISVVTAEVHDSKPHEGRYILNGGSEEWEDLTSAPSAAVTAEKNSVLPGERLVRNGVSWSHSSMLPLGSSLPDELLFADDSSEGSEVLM

[17] = molecular target: MAP kinase-interacting serine/threonine-protein kinase 1 (Homo sapiens) (UniProt Q9BUB5); test: Binding affinity to wild-type human full length MKNK1 (M1 to L424 residues) expressed in mammalian expression system assessed as residual binding level at 1 uM by Kinomescan method relative to control; summary of the method: as §5
[18] = molecular target: Platelet-derived growth factor receptor alpha (Homo sapiens, UniProt P16234); test: Inhibition of PDGFRalpha in human EOL-1 cells assessed as decrease in STAT3 phosphorylation at Y705 residue up to 300 nM after 2 hrs by Western blot analysis; assay type: cell-based
[19] = molecular target: Calcium/calmodulin-dependent protein kinase kinase 2 (Homo sapiens) (UniProt Q96RR4); test: Binding affinity to wild-type human partial length CAMKK2 (D65 to V471 residues) expressed in bacterial expression system assessed as residual binding level at 1 uM by Kinomescan method relative to control; summary of the method: as §4
[20] = molecular target: Cyclin-dependent kinase-like 1 (Homo sapiens) (UniProt Q00532); test: Binding affinity to wild-type human full length CDKL1 (M1 to I358 residues) expressed in mammalian expression system assessed as residual binding level at 1 uM by Kinomescan method relative to control
Summary of the method: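 Single-concentration (1 μM) competition-binding screen run by KINOMEscan against a panel of 468 purified kinases and mutants. The read-out is the relative binding activity of the test compound to each kinase.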

[21] = molecular target: Ephrin type-A receptor 3 (Homo sapiens) (UniProt P29320); test: Binding affinity to wild-type human partial length EPHA3 (D604 to K889 residues) expressed in bacterial expression system assessed as residual binding level at 1 uM by Kinomescan method relative to control; summary of the method: as §4

Phosphatidylinositol 4,5-bisphosphate 3-kinase catalytic subunit alpha isoform (Homo sapiens), P42336 [E542K], sequence (P42336 whole entry E542K, the tested form may be a part, canonical isoform): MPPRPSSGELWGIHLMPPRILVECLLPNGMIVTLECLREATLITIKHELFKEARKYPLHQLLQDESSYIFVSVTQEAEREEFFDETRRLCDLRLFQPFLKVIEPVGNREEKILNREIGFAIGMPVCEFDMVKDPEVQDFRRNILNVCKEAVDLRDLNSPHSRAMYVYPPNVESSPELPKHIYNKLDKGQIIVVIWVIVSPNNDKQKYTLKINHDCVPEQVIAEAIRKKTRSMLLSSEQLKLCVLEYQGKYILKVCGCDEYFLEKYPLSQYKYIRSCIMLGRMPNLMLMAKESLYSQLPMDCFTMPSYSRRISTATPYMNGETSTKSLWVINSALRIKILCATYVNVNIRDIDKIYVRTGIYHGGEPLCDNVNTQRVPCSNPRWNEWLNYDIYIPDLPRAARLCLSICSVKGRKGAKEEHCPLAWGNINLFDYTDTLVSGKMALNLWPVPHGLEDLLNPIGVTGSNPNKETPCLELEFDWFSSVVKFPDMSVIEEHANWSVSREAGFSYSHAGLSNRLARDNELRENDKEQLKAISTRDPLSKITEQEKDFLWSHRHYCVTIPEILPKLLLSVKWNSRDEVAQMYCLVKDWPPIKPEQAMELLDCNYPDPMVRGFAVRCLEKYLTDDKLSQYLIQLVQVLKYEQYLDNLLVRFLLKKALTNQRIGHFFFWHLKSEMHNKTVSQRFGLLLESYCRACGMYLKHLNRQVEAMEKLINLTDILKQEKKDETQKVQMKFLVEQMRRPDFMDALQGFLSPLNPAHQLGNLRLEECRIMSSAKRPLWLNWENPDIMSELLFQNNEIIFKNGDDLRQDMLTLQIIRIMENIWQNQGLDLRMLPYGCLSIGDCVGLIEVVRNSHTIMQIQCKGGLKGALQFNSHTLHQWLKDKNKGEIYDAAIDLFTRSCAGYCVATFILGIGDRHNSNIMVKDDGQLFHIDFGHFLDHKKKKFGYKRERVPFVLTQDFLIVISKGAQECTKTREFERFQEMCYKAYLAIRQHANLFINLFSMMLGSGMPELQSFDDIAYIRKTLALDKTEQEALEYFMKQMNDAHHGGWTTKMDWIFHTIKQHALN

`Cc1ccc(NC(=O)c2ccc(CN(CCN(C)C)C(=O)c3cccnc3)cc2)cc1Nc1nccc(-c2cccnc2)n1` gave an Activity [1] of 83%, an Activity [2] of 100% and an Activity [3] of 100%. For the same compound, the Activity [4] was 88%, the Activity [5] was 92% and the Activity [6] was 93%. For the same compound, the Activity [7] was 94%, the Activity [8] was 80% and the Activity [9] was 95%. The Activity [10] was 100%, the Activity [11] was 92% and the Activity [12] was 92%. The Activity [13] was 48%, the Activity [14] was 94% and the Activity [15] was 91%. For the same compound, the Activity [16] was 100%, the Activity [17] was 100% and the inhibition [18] was “Active”. The Activity [19] was 91%, the Activity [20] was 85% and the Activity [21] was 89%.
